Active and inactive are the calls of the source. No cut-off for these calls is given here.
Assays:
Rattus norvegicus [1] = organism: Rattus norvegicus; assay: Compound was tested for 5HT, Dopamine agonist mediated response in reserpine pretreated rats; mix DA, 5-HT syndrome; type: functional, organism-based
How it was run: (§1)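 Male Sprague-Dawley rats (200–300 g) were given reserpine 5 mg/kg sc 18 h before testing, then the test drug sc in the neck (n = 4). Motor activity was recorded by photocells for 30 min, with gross behaviour observed throughout. 5-HT syndrome: flat body posture, extended limbs, reciprocal forepaw treading. DA response: locomotion and stereotypies.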

Rattus norvegicus [2] = assay: In vivo evaluation for 5-HTP accumulation in the corpus striatum in male rats (sc); type: functional
How it was run: (§2)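 Male Sprague-Dawley rats were pretreated with reserpine 5 mg/kg sc 18 h before dosing. DOPA and 5-HTP in limbic system, striatum and hemispheres were measured by HPLC with electrochemical detection. Dose-response curves used 4–6 dose levels (n = 4) for each region; ED50 was estimated graphically. Partial responses are given as the maximal % reduction at the highest dose tested.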

Rattus norvegicus [3] = assay: In vivo evaluation for 5-HTP accumulation in the hemispheres in male rats (sc); type: functional; how it was run: as §2
Rattus norvegicus [4] = assay: In vivo evaluation for 5-HTP accumulation in the limbic system in male rats (sc); type: functional; how it was run: as §2
Rattus norvegicus [5] = assay: In vivo evaluation for DOPA accumulation in the hemispheres in male rats at highest dose tested; inactive; type: functional, organism-based; how it was run: as §2
Rattus norvegicus [6] = assay: Maximal reduction in percent (Partial response) of DOPA accumulation rat corpus striatum at highest test dose of 3.1 uM/Kg (sc); type: functional; how it was run: as §2
Rattus norvegicus [7] = assay: Maximal reduction in percent (Partial response) of DOPA accumulation rat limbic system at highest test dose of 3.1 uM/Kg (sc); type: functional
D(2) dopamine receptor [8] = molecular target: T1, D(2) dopamine receptor (Rattus norvegicus, UniProt P61169); assay: Displacement of [3H]spiperone from dopamine receptor D2
How it was run: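 Rat striatal membranes in 50 mM potassium phosphate buffer (3 mg original tissue) incubated with 0.5 nM [3H]spiperone for 10 min at 37 °C. Nonspecific binding was defined with 10 μM 6,7-ADTN. Ki was calculated by Cheng–Prusoff; triplicates, 3–7 experiments.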

[9] = molecular target: T2, 5-hydroxytryptamine receptor 1A (Mus musculus, UniProt Q64264); assay: In vitro binding affinity against 5-hydroxytryptamine 1A receptor using [3H]-8-OH-DPAT as radioligand in CHO cells (sc); type: cell-based, Cricetulus griseus
T2 sequence (Q64264 whole entry): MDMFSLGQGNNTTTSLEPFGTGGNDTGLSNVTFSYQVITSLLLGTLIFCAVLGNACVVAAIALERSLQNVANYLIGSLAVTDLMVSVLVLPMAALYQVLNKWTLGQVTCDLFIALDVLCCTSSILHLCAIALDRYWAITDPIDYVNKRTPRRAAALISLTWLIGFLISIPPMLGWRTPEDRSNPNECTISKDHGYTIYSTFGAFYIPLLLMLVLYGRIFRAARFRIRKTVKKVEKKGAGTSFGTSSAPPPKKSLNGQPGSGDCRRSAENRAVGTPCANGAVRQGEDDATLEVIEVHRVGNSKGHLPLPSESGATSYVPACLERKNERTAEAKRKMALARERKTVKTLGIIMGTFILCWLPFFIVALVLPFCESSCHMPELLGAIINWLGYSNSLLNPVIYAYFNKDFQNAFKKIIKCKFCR

[10] = molecular target: T3, 5-hydroxytryptamine receptor 1A (Rattus norvegicus, UniProt P19327); assay: In vitro binding affinity against 5-hydroxytryptamine 1A receptor using [3H]8-OH-DPAT
T3 sequence (P19327 whole entry): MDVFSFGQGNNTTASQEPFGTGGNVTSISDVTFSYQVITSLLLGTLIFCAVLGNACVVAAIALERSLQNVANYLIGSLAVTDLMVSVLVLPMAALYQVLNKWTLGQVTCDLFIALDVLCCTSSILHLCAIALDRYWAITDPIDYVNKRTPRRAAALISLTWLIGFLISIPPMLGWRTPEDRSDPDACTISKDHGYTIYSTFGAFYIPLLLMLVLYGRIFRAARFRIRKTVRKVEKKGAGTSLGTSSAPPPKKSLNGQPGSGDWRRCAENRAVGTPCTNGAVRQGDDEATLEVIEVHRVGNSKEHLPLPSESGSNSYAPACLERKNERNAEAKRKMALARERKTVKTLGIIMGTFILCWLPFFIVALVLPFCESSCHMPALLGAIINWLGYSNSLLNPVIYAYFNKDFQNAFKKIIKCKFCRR
How it was run: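 Rat whole-brain membranes (brainstem and cerebellum removed) in 50 mM Tris pH 8.0 containing NaCl, CaCl2, MgCl2 and 10 μM pargyline, 10 mg tissue per tube. Nonspecific binding was defined with 10 μM 5-HT. IC50 was taken by semi-log linear regression and Ki by Cheng–Prusoff; triplicates.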

[11] = Maximum concentration of the drug at 10 umol/dg administered perorally; type: ADME, organism-based; design: route oral; details: in vivo, po
How it was run: (§3)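 Male Sprague-Dawley rats (300 g) with arterial catheters were dosed 24 h after surgery; orally dosed rats were starved 18 h beforehand. Blood was sampled at intervals up to 12 h and analysed by HPLC with fluorescence detection (ex 285, em 365) or by GC/MS. Cmax is in pmol/mL and tmax in min, mean ± SEM, n = 4–6.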

[12] = Maximum concentration of the drug at 2 umol/dg administered intravenously; type: ADME, organism-based; design: route intravenous; details: in vivo, iv; how it was run: as §3
[13] = Area under curve at 10 uM/dg administered perorally; type: ADME; details: po
How it was run: (§4)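 Male Sprague-Dawley rats (300 g) carrying arterial catheters, used 24 h after surgery; animals dosed orally were starved 18 h beforehand. Blood was sampled at intervals up to 12 h after dosing. Drug levels were measured by HPLC with fluorescence detection (ex 285, em 365) or by GC/MS, calibrated against spiked blank blood. AUC was taken from concentration-time curves; n = 4–6.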

[14] = Area under curve at 2 uM/dg administered intravenously; type: ADME; details: iv; how it was run: as §4
[15] = Bioavailability in rat; type: ADME, organism-based; details: in vivo
How it was run: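 Blood was drawn at intervals up to 12 h and assayed by HPLC-fluorescence or GC/MS against spiked blank-blood standards. F is the ratio of oral to intravenous areas under the blood concentration-time curves; n = 4–6.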

[16] = Half life of compound at 2 uM/dg administered intravenously; type: ADME, organism-based; details: in vivo, iv; how it was run: as §4
D(2) dopamine receptor [17] = molecular target: D(2) dopamine receptor (Homo sapiens, UniProt P14416); assay: In vitro binding affinity against dopamine receptor D2 using [3H]raclopride as radioligand in CHO cells (sc); type: cell-based, Cricetulus griseus
Rattus norvegicus [18] = organism: Rattus norvegicus; assay: Compound was tested for 5-HT behavioral response in reserpine pretreated rats; +5HT syndrome; type: functional, organism-based; how it was run: as §1
Rattus norvegicus [19] = organism: Rattus norvegicus; assay: Maximal reduction in percent (Partial response) of DOPA accumulation rat hemispheres at highest test dose; inactive; type: functional, organism-based; how it was run: as §2
Rattus norvegicus [20] = organism: Rattus norvegicus; assay: Maximal reduction in percent (Partial response) of DOPA accumulation rat limbic system at highest test dose; inactive; type: functional, organism-based
Rattus norvegicus [21] = assay: In vivo evaluation for 5-HTP accumulation in the corpus striatum in male rats (po); type: functional; how it was run: as §2
Rattus norvegicus [22] = assay: In vivo evaluation for 5-HTP accumulation in the hemispheres in male rats (po); type: functional; how it was run: as §2
Rattus norvegicus [23] = assay: In vivo evaluation for 5-HTP accumulation in the limbic system in male rats (po); type: functional; how it was run: as §2
Rattus norvegicus [24] = assay: In vivo evaluation for DOPA accumulation in the hemispheres in male rats at highest test dose; inactive; type: functional, organism-based; how it was run: as §2
Rattus norvegicus [25] = assay: Maximal reduction in percent (Partial response) of DOPA accumulation rat corpus striatum at highest test dose of 12.5 uM/Kg (sc); type: functional; how it was run: as §2
Rattus norvegicus [26] = assay: Maximal reduction in percent (Partial response) of DOPA accumulation rat limbic system at highest test dose of 12.5 uM/Kg (sc); type: functional
[27] = Ratio of ED50 values when the compound was administered subcutaneously to that of peroral administration; type: ADME
How it was run: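 Male Sprague-Dawley rats (200–300 g) pretreated with reserpine (5 mg/kg sc, 18 h earlier). Compound given sc or po. 5-HTP accumulation in the limbic system was measured by HPLC with electrochemical detection. ED50 values came from dose-response curves of 4–6 dose levels (n = 4), and the sc ED50 was divided by the po ED50.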

Rattus norvegicus [28] = organism: Rattus norvegicus; assay: Maximal reduction in percent (Partial response) of DOPA accumulation rat corpus striatum at highest test dose; inactive; type: functional, organism-based; how it was run: as §2
[29] = Time taken to reach the maximum concentration of compound at 2 uM/dg administered intravenously; type: ADME, organism-based; details: in vivo, iv; how it was run: as §3
Rattus norvegicus [30] = assay: In vivo evaluation for DOPA accumulation in the limbic system in male rats (sc); type: functional; how it was run: as §2
Rattus norvegicus [31] = assay: Maximal reduction in percent (Partial response) of DOPA accumulation rat hemispheres at highest test dose of 4.0 uM/kg (sc); type: functional; how it was run: as §2
Rattus norvegicus [32] = assay: In vivo evaluation for DOPA accumulation in the corpus striatum in male rats (sc); type: functional; how it was run: as §2
Rattus norvegicus [33] = assay: Maximal reduction in percent (Partial response) of DOPA accumulation rat lhemispheres at highest test dose of 12.5 umol/kg (sc); type: functional; how it was run: as §2
D(2) dopamine receptor [34] = molecular target: T1, D(2) dopamine receptor; assay: In vitro binding affinity against dopamine receptor D2 using [3H]-Raclopride as radioligand in CHO cells (sc); type: cell-based
Rattus norvegicus [35] = assay: In vivo evaluation for DOPA accumulation in the hemispheres in male rats at highest test dose of 12.5 uM/Kg (sc); inactive; type: functional, organism-based; how it was run: as §2

T1 sequence (P61169 whole entry): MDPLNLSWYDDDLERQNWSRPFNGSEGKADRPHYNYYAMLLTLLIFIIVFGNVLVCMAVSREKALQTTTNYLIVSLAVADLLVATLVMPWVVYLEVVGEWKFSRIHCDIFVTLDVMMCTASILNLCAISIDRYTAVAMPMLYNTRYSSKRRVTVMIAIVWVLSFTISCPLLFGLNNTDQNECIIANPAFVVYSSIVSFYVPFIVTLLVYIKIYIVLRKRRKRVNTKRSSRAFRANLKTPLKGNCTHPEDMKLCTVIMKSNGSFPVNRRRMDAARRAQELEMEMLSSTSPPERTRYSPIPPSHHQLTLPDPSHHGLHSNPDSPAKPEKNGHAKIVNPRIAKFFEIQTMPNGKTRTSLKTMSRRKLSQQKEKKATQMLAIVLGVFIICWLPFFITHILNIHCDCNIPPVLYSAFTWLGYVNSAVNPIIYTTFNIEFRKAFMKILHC
Chain of D(2) dopamine receptor (Homo sapiens, UniProt P14416) (P14416 whole entry): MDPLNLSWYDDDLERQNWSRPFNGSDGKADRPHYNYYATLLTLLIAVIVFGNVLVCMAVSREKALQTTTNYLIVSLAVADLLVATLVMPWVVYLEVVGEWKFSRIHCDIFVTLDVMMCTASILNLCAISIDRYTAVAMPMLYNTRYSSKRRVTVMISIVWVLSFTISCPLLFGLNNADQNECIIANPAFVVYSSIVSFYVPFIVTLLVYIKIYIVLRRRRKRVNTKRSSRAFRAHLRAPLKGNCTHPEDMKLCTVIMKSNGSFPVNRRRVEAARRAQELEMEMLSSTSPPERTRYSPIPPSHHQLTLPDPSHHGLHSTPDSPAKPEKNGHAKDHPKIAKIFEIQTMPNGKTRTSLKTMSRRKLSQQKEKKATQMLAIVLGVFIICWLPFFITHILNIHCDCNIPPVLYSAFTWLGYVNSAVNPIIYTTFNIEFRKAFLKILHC

In the case of `CCCN(CCC)[C@H]1CCc2ccc3[nH]ccc3c2C1`, the Behavioral response (Rattus norvegicus [1]) is reported as “Active”, the ED50 (Rattus norvegicus [2]) is reported as 0.3 µmol/kg and the ED50 (Rattus norvegicus [3]) is reported as 0.2 µmol/kg. The ED50 (Rattus norvegicus [4]) was 0.16 µmol/kg, the ED50 (Rattus norvegicus [5]) was “inactive” and the Reduction (Rattus norvegicus [6]) was 37%. The Reduction (Rattus norvegicus [7]) was 31% and the Ki (D(2) dopamine receptor [8]) was 0.146 µM.
Compound `CCCN(CCC)[C@H]1CCc2ccc3[nH]cc(C(C)=O)c3c2C1` has a Ki [9] of 0.0002 µM, a Ki [10] of 0.002 µM and a Cmax [11] of 606 pM ml-1. The Cmax [12] was 849 pM ml-1, the AUC [13] was 2224 pM/h/g and the AUC [14] was 607 pM/h/g. It also gave a bioavailability [15] of 72%, a half-life at 2 µM [16] of 60 min and a Ki (D(2) dopamine receptor [17]) of 0.423 µM. For the same compound, the Behavioral response (Rattus norvegicus [18]) was “Active”, the ED50 (Rattus norvegicus [19]) was “inactive” and the ED50 (Rattus norvegicus [20]) was “inactive”. The ED50 (Rattus norvegicus [21]) was 1.1 µmol/kg, the ED50 (Rattus norvegicus [2]) was 0.08 µmol/kg and the ED50 (Rattus norvegicus [22]) was 1.1 µmol/kg. It also gave an ED50 (Rattus norvegicus [3]) of 0.095 µmol/kg, an ED50 (Rattus norvegicus [23]) of 0.5 µmol/kg and an ED50 (Rattus norvegicus [4]) of 0.09 µmol/kg. The ED50 (Rattus norvegicus [24]) was “inactive”, the Reduction (Rattus norvegicus [25]) was 25% and the Reduction (Rattus norvegicus [26]) was 37%. The Ratio [27] was 18, the ED50 (Rattus norvegicus [28]) was “inactive” and the Ki (D(2) dopamine receptor [8]) was 3.59 µM. For the same compound, the Tmax at 2 µM [29] was 2 min.
In the case of `CN(C)C1CCc2ccc3[nH]ccc3c2C1` (racemic), the Behavioral response (Rattus norvegicus [18]) is reported as “Active”, the ED50 (Rattus norvegicus [2]) is reported as 0.3 µmol/kg and the ED50 (Rattus norvegicus [3]) is reported as 0.4 µmol/kg. The ED50 (Rattus norvegicus [4]) was 0.3 µmol/kg, the ED50 (Rattus norvegicus [30]) was 0.3 µmol/kg and the Reduction (Rattus norvegicus [31]) was 34%. For the same compound, the ED50 (Rattus norvegicus [32]) was 0.4 µmol/kg.
With `CCCN(CCC)C1CCc2ccc3[nH]ccc3c2C1` (racemic) the Behavioral response (Rattus norvegicus [1]) was “Active”, the ED50 (Rattus norvegicus [2]) was 0.08 µmol/kg and the ED50 (Rattus norvegicus [3]) was 0.11 µmol/kg. For the same compound, the ED50 (Rattus norvegicus [4]) was 0.1 µmol/kg, the ED50 (Rattus norvegicus [30]) was 0.18 µmol/kg and the Reduction (Rattus norvegicus [33]) was 22%. It also gave a Ki (D(2) dopamine receptor [8]) of 0.156 µM and an ED50 (Rattus norvegicus [32]) of 0.28 µmol/kg.
In the case of `CCCN(CCC)C1CCc2ccc3[nH]cc(C=O)c3c2C1` (racemic), the Ki (D(2) dopamine receptor [34]) is reported as 0.04 µM, the Behavioral response (Rattus norvegicus [18]) is reported as “Active” and the ED50 (Rattus norvegicus [2]) is reported as 0.054 µmol/kg. For the same compound, the ED50 (Rattus norvegicus [3]) was 0.067 µmol/kg, the ED50 (Rattus norvegicus [4]) was 0.06 µmol/kg and the ED50 (Rattus norvegicus [35]) was “inactive”. It also gave an ED50 (Rattus norvegicus [30]) of 0.47 µmol/kg, a Ki (D(2) dopamine receptor [8]) of 0.12 µM and an ED50 (Rattus norvegicus [32]) of 1.8 µmol/kg.

From ChEMBL document CHEMBL1126740, “(S)- and (R)-8-(di-n-propylamino)-6,7,8,9-tetrahydro-3H-benz[e]indole-1-carbaldehyde: a new class of orally active 5-HT1A-receptor agonists” (J Med Chem, 1993)
